Each molecule was assayed against Steroid 5-alpha-reductase (Rattus norvegicus) (UniProt P24008+P31214) (assay: (§1) Inhibitory activity against Steroid 5-alpha-reductase in prostates from male rats). Conditions: Prostate gland; concentration not given here.
Format: tissue-based
Design: concentration or dose not given beside the values
Procedure, shortened: (§2)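 Ventral prostate from male Wistar rats (200–300 g), homogenized in ice-cold 0.32 M sucrose, 1 mM DTT, 20 mM sodium phosphate pH 6.5. Particulate pellet spun at 140000g, stored at –80 °C, used at 1 mg protein. Reaction run in 40 mM phosphate pH 6.5 with 1 mM DTT, 150 µM NADPH and 3 µM [14C]testosterone. Compounds added in ethanol. Incubated 37 °C, 20 min, extracted with ethyl acetate. [14C]T and DHT measured by TLC radioscan. IC50 given as mean ± SE of three experiments.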

inhibition	SMILES
28%	CCCC(CCC)n1ccc2cc(/C(C)=C/C(=O)Nc3ccc(OCCCC(=O)O)cc3)ccc21
31%	C/C(=C\C(=O)Nc1ccccc1OCCCC(=O)O)c1ccc2c(ccn2C2c3ccccc3CCc3ccccc32)c1
38%	C/C(=C\C(=O)Nc1cc(Cl)ccc1OCCCC(=O)O)c1ccc2c(ccn2C(c2ccccc2)c2ccccc2)c1
48%	C/C(=C\C(=O)Nc1ccccc1OCCCC(=O)O)c1ccc2c(ccn2C2CCCCC2)c1
45%	C/C(=C\C(=O)Nc1cc(C)ccc1OCCCC(=O)O)c1ccc2c(ccn2C(c2ccccc2)c2ccccc2)c1
26%	C/C(=C\C(=O)Nc1ccccc1OCCCC(=O)O)c1ccc2c(ccn2C(C)c2ccc3ccccc3c2)c1 (stereo unspecified)
19%	CCCC(CCC)n1ccc2cc(/C(C)=C/C(=O)Nc3cccc(OCCCC(=O)O)c3)ccc21
52%	C/C(=C\C(=O)Nc1cc(F)ccc1OCCCC(=O)O)c1ccc2c(ccn2C(c2ccccc2)c2ccccc2)c1
8%	C/C(=C\C(=O)N(C)c1ccccc1OCCCC(=O)O)c1ccc2c(ccn2C(C)c2ccccc2)c1 (stereo unspecified)

Each molecule was assayed against T1, Steroid 5-alpha-reductase (Rattus norvegicus, UniProt P24008+P31214) (assay: as §1). Conditions: not given.
T1 sequence (P24008 whole entry): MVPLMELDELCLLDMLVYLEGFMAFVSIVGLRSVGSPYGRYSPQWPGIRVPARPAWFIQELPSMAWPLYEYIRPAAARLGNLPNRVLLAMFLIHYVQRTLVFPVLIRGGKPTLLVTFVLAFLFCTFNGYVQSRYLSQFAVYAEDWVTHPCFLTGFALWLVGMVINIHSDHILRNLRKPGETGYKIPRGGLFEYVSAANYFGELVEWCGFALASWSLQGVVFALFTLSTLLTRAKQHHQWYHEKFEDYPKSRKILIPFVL
T1 sequence (P31214 whole entry): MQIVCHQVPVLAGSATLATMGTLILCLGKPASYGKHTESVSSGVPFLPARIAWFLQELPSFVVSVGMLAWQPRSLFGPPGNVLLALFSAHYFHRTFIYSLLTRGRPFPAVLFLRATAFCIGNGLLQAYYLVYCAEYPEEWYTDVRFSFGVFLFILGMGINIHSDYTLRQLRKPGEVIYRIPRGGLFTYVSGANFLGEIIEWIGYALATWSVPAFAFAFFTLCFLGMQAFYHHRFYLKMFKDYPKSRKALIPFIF
Format: tissue-based, Prostate gland
Procedure, shortened: as §2, with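 “protein.” for “protein. Reaction run in 40 mM phosphate pH 6.5 with 1 mM DTT, 150 µM NADPH and 3 µM [14C]testosterone.”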

SMILES	IC50
CCCCC(c1ccccc1)n1ccc2cc(/C(C)=C/C(=O)Nc3ccccc3OCCCC(=O)O)ccc21 (stereo unspecified)	9.8 nM
C/C(=C\C(=O)Nc1ccccc1SCCCC(=O)O)c1ccc2c(ccn2C(c2ccccc2)c2ccccc2)c1	39 nM
C/C(=C\C(=O)Nc1ccccc1OCCCC(=O)O)c1ccc2c(ccn2C(c2ccc(C)cc2)c2ccc(C)cc2)c1	8.8 nM
CCCCCCn1ccc2cc(/C(C)=C/C(=O)Nc3ccccc3OCCCC(=O)O)ccc21	77 nM
CCCCC(C)n1ccc2cc(/C(C)=C/C(=O)Nc3ccccc3OCCCC(=O)O)ccc21 (stereo unspecified)	6 nM
COc1ccc(C(c2ccccc2)n2ccc3cc(/C(C)=C/C(=O)Nc4ccccc4OCCCC(=O)O)ccc32)cc1 (stereo unspecified)	8.8 nM
C/C(=C\C(=O)Nc1ccccc1OCCCC(=O)O)c1ccc2c(ccn2C(c2ccccc2C)c2ccccc2C)c1	19 nM
C/C(=C\C(=O)Nc1ccccc1OCCCC(=O)O)c1ccc2c(ccn2C(c2ccccc2)c2cccnc2)c1 (stereo unspecified)	47 nM
CCCCC(CC)n1ccc2cc(/C(C)=C/C(=O)Nc3ccccc3OCCCC(=O)O)ccc21 (stereo unspecified)	7.1 nM
CCCC(C(C)C)n1ccc2cc(/C(C)=C/C(=O)Nc3ccccc3OCCCC(=O)O)ccc21 (stereo unspecified)	7.2 nM
C/C(=C\C(=O)Nc1ccccc1OCCCC(=O)O)c1ccc2c(ccn2C(c2ccc(Cl)cc2)c2ccc(Cl)cc2)c1	25 nM
C/C(=C\C(=O)Nc1ccccc1OCCCC(=O)O)c1ccc2c(ccn2C(c2ccccc2)c2ccccc2)c1	5.6 nM
CCC(C)n1ccc2cc(/C(C)=C/C(=O)Nc3ccccc3OCCCC(=O)O)ccc21 (stereo unspecified)	67 nM
CCCC(C)n1ccc2cc(/C(C)=C/C(=O)Nc3ccccc3OCCCC(=O)O)ccc21 (stereo unspecified)	7.8 nM
CCCCCC(c1ccccc1)n1ccc2cc(/C(C)=C/C(=O)Nc3ccccc3OCCCC(=O)O)ccc21 (stereo unspecified)	25 nM
CCCC(CC)n1ccc2cc(/C(C)=C/C(=O)Nc3ccccc3OCCCC(=O)O)ccc21 (stereo unspecified)	9.3 nM
CCCCCCCn1ccc2cc(/C(C)=C/C(=O)Nc3ccccc3OCCCC(=O)O)ccc21	120 nM
CCCCC(CCCC)n1ccc2cc(/C(C)=C/C(=O)Nc3ccccc3OCCCC(=O)O)ccc21	21 nM
C/C(=C\C(=O)Nc1ccccc1OCCCC(=O)O)c1ccc2c(ccn2C(c2ccccc2)c2ccccn2)c1 (stereo unspecified)	37 nM
C/C(=C\C(=O)Nc1ccc(C)cc1OCCCC(=O)O)c1ccc2c(ccn2C(c2ccccc2)c2ccccc2)c1	14 nM
C/C(=C\C(=O)Nc1ccccc1OCCCC(=O)O)c1ccc2c(ccn2C(c2ccccc2)c2ccc(C(F)(F)F)cc2)c1 (stereo unspecified)	8.1 nM
C/C(=C\C(=O)Nc1cccc(F)c1OCCCC(=O)O)c1ccc2c(ccn2C(c2ccccc2)c2ccccc2)c1	15 nM
CCCCCC(CCCCC)n1ccc2cc(/C(C)=C/C(=O)Nc3ccccc3OCCCC(=O)O)ccc21	25 nM
C/C(=C\C(=O)Nc1ccccc1OCCCC(=O)O)c1ccc2c(ccn2C(c2ccccc2)c2ccncc2)c1 (stereo unspecified)	26 nM
C/C(=C\C(=O)Nc1ccccc1OCCCC(=O)O)c1ccc2c(ccn2C(CC(C)C)c2ccccc2)c1 (stereo unspecified)	6.3 nM
C/C(=C\C(=O)Nc1ccccc1OCCCC(=O)O)c1ccc2c(ccn2C(C(C)C)C(C)C)c1	14 nM
C/C(=C\C(=O)Nc1ccc(F)cc1OCCCC(=O)O)c1ccc2c(ccn2C(c2ccccc2)c2ccccc2)c1	3.6 nM
COc1ccc(C(c2ccc(OC)cc2)n2ccc3cc(/C(C)=C/C(=O)Nc4ccccc4OCCCC(=O)O)ccc32)cc1	9.8 nM
C/C(=C\C(=O)Nc1ccccc1OCCCC(=O)O)c1ccc2c(ccn2C(c2ccccc2)C(C)C)c1 (stereo unspecified)	25 nM

Next, values leading:

IC50	SMILES
84 nM	C/C(=C\C(=O)Nc1ccccc1OCCCC(=O)O)c1ccc2c(ccn2CC(C)(C)C)c1.Cc1ccccc1
88 nM	C/C(=C\C(=O)Nc1ccccc1OCCCC(=O)O)c1ccc2c(ccn2Cc2ccc(C)cc2)c1
69 nM	C/C(=C\C(=O)Nc1ccccc1OCCCC(=O)O)c1ccc2c(ccn2Cc2ccccc2C)c1
120 nM	CC(C)=CCn1ccc2cc(/C(C)=C/C(=O)Nc3ccccc3OCCCC(=O)O)ccc21
160 nM	C/C(=C\C(=O)Nc1ccccc1OCCCC(=O)O)c1ccc2c(ccn2CC(C)C)c1
97 nM	C/C(=C\C(=O)Nc1ccccc1OCCCC(=O)O)c1ccc2c(ccn2Cc2ccc(F)cc2)c1
480 nM	COc1ccc(Cn2ccc3cc(/C(C)=C/C(=O)Nc4ccccc4OCCCC(=O)O)ccc32)cc1
170 nM	C/C(=C\C(=O)Nc1ccccc1OCCCC(=O)O)c1ccc2c(ccn2Cc2ccc(C(C)(C)C)cc2)c1
9.1 nM	CCCC(c1ccccc1)n1ccc2cc(/C(C)=C/C(=O)Nc3ccccc3OCCCC(=O)O)ccc21 (stereo unspecified)
190 nM	CCCn1ccc2cc(/C(C)=C/C(=O)Nc3ccccc3OCCCC(=O)O)ccc21
23 nM	CCCCCn1ccc2cc(/C(C)=C/C(=O)Nc3ccccc3OCCCC(=O)O)ccc21
780 nM	C/C(=C\C(=O)Nc1ccccc1OCCCC(=O)O)c1ccc2c(ccn2C)c1
250 nM	C/C(=C\C(=O)Nc1ccccc1OCCCC(=O)O)c1ccc2c(ccn2Cc2cccc(C)c2)c1
19 nM	CCC(c1ccccc1)n1ccc2cc(/C(C)=C/C(=O)Nc3ccccc3OCCCC(=O)O)ccc21 (stereo unspecified)
19 nM	C/C(=C\C(=O)Nc1ccccc1OCCCC(=O)O)c1ccc2c(ccn2C(C)c2ccccc2)c1 (stereo unspecified)
300 nM	C/C(=C\C(=O)Nc1ccccc1OCCCC(=O)O)c1ccc2c(ccn2Cc2ccc(C(F)(F)F)cc2)c1
100 nM	CCCCc1ccc(Cn2ccc3cc(/C(C)=C/C(=O)Nc4ccccc4OCCCC(=O)O)ccc32)cc1
43 nM	CCCCn1ccc2cc(/C(C)=C/C(=O)Nc3ccccc3OCCCC(=O)O)ccc21
